Screening data as filed in PubChem.
Only some compounds are listed: those with a hit (about 11% of all), similar ones and a draw of the others.
mHtt clearance – clearance of mutant huntingtin inclusions, primary screen, imaging, HeLa Exon1htt(103Q)mCFP, confocal imaging. aggregate imaging; zero = plate's median compound well. inhibition, % at 1.5 µM. actives 0.42% (n = 47,000). AID 853, 2007;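 active = inhibition of aggregate fluorescence above about 70%, also judged a hit by eye on the cell image, limit read from the data, passing the limit was not always enough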;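 note: cells exposed to compound for three days before fixation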
D1 allo mod – D1 CRE-luciferase signal change, two-sided – cell-based, HEK293 D1, dopamine EC30, D1 allosteric modulator project, primary screen | actives 5.9% (n = 58,000) | dopamine EC30 potentiation; actives deviate in either direction | AID 641, 2007 | B-score at 10 µM | D(1A) dopamine receptor (Homo sapiens), P21728;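 active = luminescence count or its row- and column-corrected plate score outside the 99.7% band of the plate's sample wells, on either side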
Target sequence (P21728 whole entry, looked up): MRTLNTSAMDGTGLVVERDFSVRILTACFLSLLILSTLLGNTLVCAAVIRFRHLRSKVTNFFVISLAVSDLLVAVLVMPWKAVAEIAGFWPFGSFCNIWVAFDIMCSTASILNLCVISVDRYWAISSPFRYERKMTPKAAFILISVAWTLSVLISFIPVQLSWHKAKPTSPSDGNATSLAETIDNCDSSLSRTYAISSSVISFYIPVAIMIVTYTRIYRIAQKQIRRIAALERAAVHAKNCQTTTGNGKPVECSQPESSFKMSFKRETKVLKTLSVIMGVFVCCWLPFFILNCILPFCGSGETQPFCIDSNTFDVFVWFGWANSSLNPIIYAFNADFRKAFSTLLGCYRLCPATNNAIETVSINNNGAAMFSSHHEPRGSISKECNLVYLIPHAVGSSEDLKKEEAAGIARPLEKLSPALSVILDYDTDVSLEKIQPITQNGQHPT
M1 agonist – M1 muscarinic receptor agonists, primary screen, CHO-M1 cells, Fluo-4 calcium, agonist mode; actives 3% (n = 64,000); Muscarinic acetylcholine receptor M1; B-score at 10 µM; AID 626, 2007; Fluo-4 calcium fluorescence; hits give high values;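 active = fluorescence rise, raw or as B-score row- and column-corrected plate score, outside the 99.7% band of its plate's samples, either direction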
M1 antagonist – antagonists of rat M1 muscarinic receptor | Muscarinic acetylcholine receptor M1 (Rattus norvegicus), P08482 | CHO-M1 cells, Fluo-4 calcium, ACh EC80 antagonist mode; hits give low values | B-score at 10 µM | actives 3.4% (n = 64,000);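 active = calcium fluorescence response, raw or row-and-column corrected B-score, differing from the plate sample mean either way at a set confidence level, mostly lower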
SF-1 act – activators of human SF-1, primary screen, cell-based, CHO-K1, Gal4-SF-1 LBD, luciferase luminescence | Steroidogenic factor 1 (Homo sapiens), Q13285 | CHO-K1 Gal4-SF-1 LBD luciferase reporter; % increase over DMSO SF-1-specific signal | activation, % at 10 µM | actives 1.9% (n = 65,000) | AID 522, 2006;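 active = activation above the mean activation of all tested compounds plus 3 SD, cut at about 50% in these data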
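Assay system: CHO-K1 cells co-transfected with Gal4 DBD–human SF-1 LBD, 5xGal4 luciferase reporter / Input: 4,000 cells per well / Incubation: 20 h compound exposure at 37 °C after 1 h cell settling / Detection: SteadyLite luciferase luminescence / Control set: DMSO negative control and −SF1 background wells / Replication: one test per compound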
RORa activator – activators of orphan receptor RORA, primary screen, cell-based, luminescence | actives 1.5% (n = 65,000) | Nuclear receptor ROR-alpha (Homo sapiens), P35398 | activation, % at 10 µM | CHO-K1 Gal4-RORA LBD luciferase reporter; percent increase over mock-subtracted basal signal;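 active = activation above the mean of all tested compounds plus 3 SD, cut at about 49% in these data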
Each line names hits and unclear results; the compound was inactive in the other large screens.

O=C(NC1CC1)c1cc2c(s1)-c1ccccc1OC2	D1 allo mod -5.84 (no result: mHtt clearance)
Cc1nc(NC2=NCN(Cc3ccc4c(c3)OCO4)CN2)nc2ccccc12	M1 antagonist -9.2 (no result: mHtt clearance, D1 allo mod)
O=c1c2ccccc2c(-c2ccccc2)nn1-c1ccc(Cl)c(Cl)c1	none (no result: D1 allo mod, M1 agonist, M1 antagonist, SF-1 act, RORa activator)
COc1ccc(-c2cn3c4c(sc3n2)CCCC4)cc1	D1 allo mod -4.95
Cc1nn(-c2ccccc2)c(-c2ccccc2)c1C(=O)O	none (no result: SF-1 act, RORa activator)
Cc1ccc2cc(CCNC(=O)C(C)(C)C)c(=O)[nH]c2c1	none (no result: mHtt clearance)
CCOC(=O)c1cnc2c(-c3ccccc3)cnn2c1N	SF-1 act 52.4 (no result: mHtt clearance)
O=C(Nc1nc2ccccc2s1)C1CCCO1 (configuration not stated)	SF-1 act 59.0 (no result: mHtt clearance)
Cc1nc(CCNC(=O)COc2ccccc2)cs1	mHtt clearance 73.9
CC(=O)c1cccc(N(C(=O)c2cnccn2)C(C(=O)NCc2ccccc2)c2ccco2)c1 (configuration not stated)	none (no result: D1 allo mod, M1 agonist, M1 antagonist, SF-1 act, RORa activator)
Cc1c(C(=O)O)sc2nc3n(c(=O)c12)CCC(C)CC3 (configuration not stated)	none (no result: mHtt clearance)
O=C(Nc1ccc(NC(=O)C2CCCCC2)cn1)c1ccco1	D1 allo mod -3.2
CCn1c(=O)n(CC(=O)Nc2cc(OC)c(OC)c(OC)c2)c(=O)c2ccccc21	none (no result: D1 allo mod, M1 agonist, M1 antagonist, SF-1 act, RORa activator)
Cc1oc2c(CN3CCCC3)c(O)ccc2c(=O)c1-c1ccc(Cl)cc1	none (no result: D1 allo mod)
NNC(=O)c1cnn(Cc2ccccc2)c1N	none (no result: D1 allo mod, M1 agonist, M1 antagonist, SF-1 act, RORa activator)
O=C(Nc1ccc2c(c1)OCO2)c1cccc(F)c1	RORa activator 52.0
Cc1noc(/C=C/N(C)C)c1S(=O)(=O)N1CCC(C(=O)O)CC1	none (no result: mHtt clearance)
CCCCCOc1ccc(CN2CCOCC2)cc1Cl	SF-1 act 61 (no result: mHtt clearance)
CC(C)c1ccccc1N=C1SCCN1C1CCS(=O)(=O)C1 (configuration not stated)	none
COc1cccc(-n2c(SCC#N)nnc2-c2cnccn2)c1	none (no result: mHtt clearance)
Cc1ccc(C)n1-n1c(C)nc2sc(-c3ccccc3)cc2c1=O	none
CCCn1c(SCC(=O)N2CCN(c3ccccc3)CC2)nc2ccccc2c1=O	M1 antagonist 1.93 (no result: mHtt clearance)
Cc1ccc(Nc2ncnc3nc[nH]c23)cc1Cl	D1 allo mod -3.47, RORa activator 66.9 (no result: mHtt clearance)
CC1(CC(=O)O)C(=O)N=C2C=CC=CN21 (configuration not stated)	none
COc1ccc(-c2nnc3n2N=C(c2ccccc2)CS3)cc1OC	none (no result: mHtt clearance)
O=C(CSc1nc(-c2ccco2)cc(C(F)(F)F)n1)Nc1ccccc1C(F)(F)F	none (no result: D1 allo mod, M1 agonist, M1 antagonist, SF-1 act, RORa activator)
COCc1nc(-c2ccc(-c3ccccc3)nc2OC)no1	RORa activator 71.5 (no result: D1 allo mod)
COc1cccc(C(=O)OCn2nnc3ccccc3c2=O)c1OC	D1 allo mod 5.16 (no result: mHtt clearance)
CC1CCN(S(=O)(=O)c2cccc(C(=O)O)c2)CC1	none (no result: D1 allo mod, M1 agonist, M1 antagonist, SF-1 act, RORa activator)
c1cncc(-c2nc(-c3ccco3)cs2)c1	none (no result: mHtt clearance)
Cc1oc2c(CN3CCCC3)c(O)ccc2c(=O)c1-c1ccccc1	M1 agonist 3.2
O=c1oc2ccccc2n1CSc1nc2ccccc2s1	SF-1 act 52, RORa activator 66 (no result: mHtt clearance)
c1ccc(N2CCN(c3ncnc4c3oc3ccccc34)CC2)cc1	none
O=C(Nc1sc2c(c1C(=O)O)CCCC2)c1cccs1	SF-1 act 54, RORa activator 67
O=C(CCn1nnc(-c2cccs2)n1)NCc1ccccc1Cl	none
O=C(Nc1ncc(Cc2ccccc2)s1)C1CCCO1 (configuration not stated)	D1 allo mod -3.73, RORa activator 54.7
COc1ccc(OCC(=O)N2CCN(C(=O)c3cccc(F)c3)CC2)cc1	none (no result: D1 allo mod, M1 agonist, M1 antagonist, SF-1 act, RORa activator)
Cc1c(NC(=O)C(C)N2CC(C)OC(C)C2)c(=O)n(-c2ccccc2)n1C (configuration not stated)	M1 antagonist 1.77
Cc1onc(-c2ccccc2Cl)c1C(=O)Nc1sc2c(c1C(N)=O)CCC(C)C2 (configuration not stated)	none (no result: D1 allo mod, M1 agonist, M1 antagonist, SF-1 act, RORa activator)
